Here are results for two molecules from BindingDB's records for doi:10.1021/jm990942i (University of Montpellier, 2000).

The target of the experiment is Gastrin-releasing peptide receptor (Rattus norvegicus, UniProt P52500). As to the kind of experiment: In vitro binding affinity against bombesin / GRP receptors on rat pancreatic acini. The essentials:
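Male Wistar rat dispersed pancreatic acini (about 1 mg/mL protein) incubated 60 min at 37 °C with 20 pM (3-[125I]iodotyrosyl15)GRP and varying analogue; pellet centrifuged at 10000g, washed twice, counted. Nonspecific binding with 10 μM unlabeled BN. Specific binding as %, mean ± SD of three experiments in duplicate.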

Chain of Gastrin-releasing peptide receptor (P52500 whole entry N28S): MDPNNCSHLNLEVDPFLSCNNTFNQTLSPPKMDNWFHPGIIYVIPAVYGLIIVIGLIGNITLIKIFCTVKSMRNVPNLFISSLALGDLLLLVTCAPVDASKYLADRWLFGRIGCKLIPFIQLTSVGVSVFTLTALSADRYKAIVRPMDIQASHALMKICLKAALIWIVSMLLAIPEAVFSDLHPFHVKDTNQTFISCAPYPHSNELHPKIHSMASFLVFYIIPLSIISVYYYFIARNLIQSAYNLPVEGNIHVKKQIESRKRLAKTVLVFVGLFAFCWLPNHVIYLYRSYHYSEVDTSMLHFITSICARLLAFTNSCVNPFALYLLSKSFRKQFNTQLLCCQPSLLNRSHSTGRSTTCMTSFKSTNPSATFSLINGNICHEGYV

What is called Ki is a measure of affinity in units of concentration, obtained from inhibition or displacement. A low value points to higher affinity. `CC(C)CC(NC(=O)C(CC(C)C)NC(=O)C(Cc1cnc[nH]1)NC(=O)Cn1c(=O)n(CCNC(=O)C(Cc2c[nH]c3ccccc23)NC(=O)C(CCC(N)=O)NC(=O)[C@H](N)Cc2ccccc2)c(=O)c2ccccc21)C(N)=O` (some centres not stated) [Bombesin analogues] returned a Ki of more than 1000 nM.

As for `CC(C)CC(NC(=O)C(CC(C)C)NC(=O)C(Cc1cnc[nH]1)NC(=O)[C@H](Cc1ccccc1)N1CC[C@H](NC(=O)C(C)NC(=O)C(Cc2c[nH]c3ccccc23)NC(=O)C(CCC(N)=O)NC(=O)[C@H](N)Cc2ccccc2)C1=O)C(N)=O` (some centres not stated) [Bombesin analogues], the Ki was more than 1000 nM.
